From ChEMBL document CHEMBL2203019, “Cytotoxic cyclic depsipeptides from the Australian marine sponge Neamphius huxleyi” (J Nat Prod, 2012) come the findings set out here.

Assay [1] has as its system NFF. Description: Cytotoxicity against human NFF cells after 72 hrs by alamar blue assay. Type of assay: cell-based. A digest of the protocol: (§1)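 Cells were kept in DMEM with 10% FBS and penicillin/streptomycin at 37 °C and 5% CO2. 1000 cells/well adhered overnight, then were exposed for 72 h to a 10-point series from 100 μM to 3 nM final (1% DMSO). Alamar blue was added to 10% final for 24 h, and fluorescence was read at ex 535/em 590 nm. Triplicates were run. IC50 came from nonlinear regression, as mean ± SD of two independent experiments. Vincristine was the positive control.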

Assay [2] can be described thus: Cytotoxicity against human HEK cells after 72 hrs by alamar blue assay. Type of assay: cell-based. The settings on record: HEK293, 72 h. A digest of the protocol: as §1
A general note: The colour change of resazurin is a common sign of viable cells or microbes.

Assay [3] concerns HeLa. Description: Cytotoxicity against human HeLa cells after 72 hrs by alamar blue assay. Type of assay: functional, cell-based. A digest of the protocol: (§2)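 Cells were grown in RPMI with 10% FBS and penicillin/streptomycin (37 °C, 5% CO2). Plates held 1000 cells/well and were left overnight to adhere. Compounds were given for 72 h over 10 concentrations from 100 μM to 3 nM final, with 1% DMSO. Viability was read with Alamar blue at 10% final for 24 h (fluorescence ex 535/em 590 nm). Each concentration was run in triplicate. IC50 was fitted by nonlinear regression, as mean ± SD of two experiments. Vincristine served as positive control.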

Assay [4] relates to A549. Nature of the assay: Cytotoxicity against human A549 cells after 72 hrs by alamar blue assay. Type of assay: functional, cell-based. Conditions: A549, 72 h. A digest of the protocol: as §1
Assay [5] relates to A549. Nature of the assay: Cytotoxicity against human A549 cells assessed as cell proliferation at 100 nM after 48 hrs by confocal microscopic analysis.
In assay [6] the test system is A549. Description: Cytotoxicity against human A549 cells assessed as cell index at 100 nM after 72 hrs by alamar blue assay. Conditions: in the assay text read “xCelligence impedance assay” for “alamar blue assay”. Type of assay: functional, cell-based. A digest of the protocol:
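Real-time impedance (cell index) was recorded on an xCelligence system. A549 cells were seeded at 4000/well, settled 30 min at room temperature, then recorded at 37 °C, 5% CO2. Next day, half the medium was swapped for medium holding 2× compound. Vehicle was 1% DMSO. Runs were in triplicate, in two independent experiments. Readings were taken every minute for 2 h, then hourly to 72 h.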

Assay [7] has as its system PC-3. Nature of the assay: Cytotoxicity against human PC3 cells after 72 hrs by alamar blue assay. Type of assay: functional, cell-based. The settings on record: PC-3, 72 h. Summed up:
as §2

The subject of assay [8] is LNCaP. Nature of the assay: Cytotoxicity against human LNCAP cells after 72 hrs by alamar blue assay. Type of assay: functional, cell-based. Summed up: as §2

SMILES strings stand for the structures. Counter-ions that a name gives are not always drawn. Active and inactive are the calls of the source. No cut-off for these calls is given here.

Turning to `CCC(C)C[C@@H](C)[C@@H](O)[C@@H](C)C(=O)N[C@@H](CC(N)=O)C(=O)N[C@@H](CCCNC(=N)N)[C@@H](O)[C@@H](O)C(=O)NC(C(=O)N[C@H]1C(=O)N[C@H]([C@H](C)O)C(=O)N[C@H](CCCNC(=N)N)C(=O)N[C@@H](CC(C)C)C(=O)N(C)[C@@H](CCC(N)=O)C(=O)N[C@H]([C@H](OC)c2ccc(O)cc2)C(=O)N2CCCC[C@H]2C(=O)O[C@@H]1C)C(C)C(C)C(N)=O` (relative stereo), the 50% inhibitory concentration (IC50) (as a rule, the concentration at which inhibition is half-maximal) came to 150 nM in assay [1]; 88 nM in assay [2]; 210 nM in assay [3]; 91 nM in assay [4]; 130 nM in assay [7]; 110 nM in assay [8]. The result in assay [5] and in assay [6] was inactive.
With `CO[C@H](c1ccc(O)cc1)[C@H]1NC(=O)[C@H](CCC(=O)O)N(C)C(=O)[C@H](CC(C)C)NC(=O)[C@@H](CCCNC(=N)N)NC(=O)[C@@H]([C@H](C)O)NC(=O)[C@H](NC(=O)C(NC(=O)[C@H](O)[C@H](O)[C@H](CCCNC(=N)N)NC(=O)[C@H](CC(N)=O)NC(=O)[C@H](C)[C@H](O)[C@H](C)CC(C)C)C(C)C(C)C(N)=O)[C@@H](C)OC(=O)[C@@H]2CCCCN2C1=O` (relative stereo), the IC50 in assay [1] came to 260 nM; in assay [2], 160 nM; in assay [3], 170 nM; in assay [4] it was 131 nM; in assay [7], 110 nM; in assay [8] it was 190 nM.
As to `CO[C@H](c1ccc(O)cc1)[C@H]1NC(=O)[C@H](CCC(N)=O)N(C)C(=O)[C@H](CC(C)C)NC(=O)[C@@H](CCCNC(=N)N)NC(=O)[C@@H]([C@H](C)O)NC(=O)[C@H](NC(=O)C(NC(=O)[C@H](O)[C@H](O)[C@H](CCCNC(=N)N)NC(=O)[C@H](CC(N)=O)NC(=O)[C@H](C)[C@H](O)[C@H](C)CC(C)C)C(C)C(C)C(N)=O)[C@@H](C)OC(=O)[C@@H]2CCCCN2C1=O` (relative stereo), the IC50 was determined as 370 nM in assay [1]; 200 nM in assay [2]; 110 nM in assay [3]; 130 nM in assay [4]; 170 nM in assay [7]; 230 nM in assay [8].
For `CC[C@]1(O)C[C@H]2CN(CCc3c([nH]c4ccccc34)[C@@](C(=O)OC)(c3cc4c(cc3OC)N(C=O)[C@H]3[C@@](O)(C(=O)OC)[C@H](OC(C)=O)[C@]5(CC)C=CCN6CC[C@]43[C@@H]65)C2)C1` [VINCRISTINE SULFATE], the IC50 in assay [1] was determined as 17 nM; in assay [2], 31 nM; in assay [3] it was 36 nM; in assay [4] it was 20 nM; in assay [7], 15 nM; in assay [8], 6.1 nM.
